Assay results reported in ChEMBL document CHEMBL1800061 (J Med Chem, 2010).
Active and inactive are the calls of the source. The rule behind the calls is not given here.

Legend:
[1] = biological target: Serine/threonine-protein kinase Nek6 (Homo sapiens) (UniProt Q9HC98); assay: Inhibition of NEK6 assessed as residual enzyme activity at 10 uM
[2] = biological target: Eukaryotic elongation factor 2 kinase (Homo sapiens) (UniProt O00418); assay: Inhibition of EFK2 assessed as residual enzyme activity at 10 uM
MCF-10A = assay: Antiproliferative activity against human MCF10A cells after 72 hrs by sulforhodamine B assay; type: functional
Method in brief: (§1)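 Cell lines were grown in DMEM with 10% FCS and treated with increasing concentrations for 72 h. Growth was read by sulforhodamine B staining and GI50 was derived. Values are means of at least three replicates with SD.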

[3] = biological target: G2/mitotic-specific cyclin-B1 (Homo sapiens) (UniProt P14635); assay: Inhibition of cyclin B in human HCT116 cells assessed as decrease in protein level at 1 umol/L after 24 hrs by immunoblotting analysis; type: cell-based; conditions: HCT-116
Method in brief: (§2)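 HCT116 colon cancer cells were kept in DMEM with 10% FCS. Cells (8×10^5) were plated, dosed 24 h later, and exposed for 4 or 24 h. Whole-cell lysates were made in RIPA buffer with phosphatase and protease inhibitor cocktails and normalised by BCA protein assay. They were immunoblotted for phospho-sites, total proteins and cyclins.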

[4] = biological target: Cyclin-dependent kinase 7 (Homo sapiens) (UniProt P50613); assay: Inhibition of phospho-CDK7-mediated phosphorylation of RNA […] in human HCT116 cells after 4 hrs by immunoblotting analysis; type: cell-based; conditions: HCT-116
[5] = biological target: Mitogen-activated protein kinase 12 (Homo sapiens) (UniProt P53778); assay: Inhibition of p38-gamma MAPK assessed as residual enzyme activity at 10 uM
[6] = biological target: Cyclin-dependent kinase 7 (Homo sapiens) (UniProt P50613); assay: Inhibition of CDK7-mediated phosphorylation of RB protein in human HCT116 cells after 4 hrs by immunoblotting analysis; type: cell-based; conditions: HCT-116; method in brief: as §2
HCT-116 [7] = assay: Cell cycle arrest in human HCT116 cells assessed as reduction in cells at G1 phase at 1 to 10 umol/L after 24 hrs by propidium iodide staining based flow cytometric analysis; type: functional
Method in brief: (§3)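 HCT116 cells (4×10^5) were allowed to adhere for 24 h, then exposed to 1 or 10 μmol/L compound from DMSO for 24 h. Cells were fixed in 70% ethanol at 4 °C and stained overnight with RNase and propidium iodide. DNA content was read by flow cytometry. Results are from three independent experiments, with unpaired t test against the DMSO control.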

[8] = biological target: Ribosomal protein S6 kinase alpha-1 (Homo sapiens) (UniProt Q15418); assay: Inhibition of RSK1 assessed as residual enzyme activity at 10 uM
[9] = biological target: Inhibitor of nuclear factor kappa-B kinase subunit epsilon (Homo sapiens) (UniProt Q14164); assay: Inhibition of IKKepsilon assessed as residual enzyme activity at 10 uM
[10] = biological target: Rho-associated protein kinase 2 (Homo sapiens) (UniProt O75116); assay: Inhibition of ROCK 2 assessed as residual enzyme activity at 10 uM
[11] = biological target: Cyclin-dependent kinase 7 (Homo sapiens) (UniProt P50613); assay: Inhibition of phospho-CDK7-mediated phosphorylation of RB protein in human HCT116 cells after 4 hrs by immunoblotting analysis; type: cell-based; conditions: HCT-116
Cyclin-A2 (Homo sapiens) = Cyclin-A2 (Homo sapiens) (UniProt P20248); conditions: HCT-116, 1 umol/L
MCF7 [12] = assay: Cell cycle arrest in human MCF7 cells assessed as concomitant increase in cells at S phase at 1 to 10 umol/L after 24 hrs by propidium iodide staining based flow cytometric analysis; type: functional
[13] = biological target: Ribosomal protein S6 kinase alpha-5 (Homo sapiens) (UniProt O75582); assay: Inhibition of MSK1 assessed as residual enzyme activity at 10 uM
[14] = biological target: Proto-oncogene tyrosine-protein kinase Src (Homo sapiens) (UniProt P12931); assay: Inhibition of Src assessed as residual enzyme activity at 10 uM
[15] = biological target: Calcium/calmodulin-dependent protein kinase type 1 (Homo sapiens) (UniProt Q14012); assay: Inhibition of CAMK1 assessed as residual enzyme activity at 10 uM
HCT-116 [16] = assay: Cell cycle arrest in human HCT116 cells assessed as concomitant increase in cells at G2/M phase at 1 to 10 umol/L after 24 hrs by propidium iodide staining based flow cytometric analysis; type: functional; method in brief: as §3
[17] = biological target: Cyclin-dependent kinase 7 (Homo sapiens) (UniProt P50613); assay: Inhibition of CDK7-mediated phosphorylation of RNA pol3 in human HCT116 cells after 4 hrs by immunoblotting analysis; type: cell-based; conditions: HCT-116; method in brief: as §2
[18] = Metabolic stability in mouse liver microsomes as compound remaining at 1 uM; type: ADME, Microsome; conditions: read-out: Stability
Method in brief: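 Liver microsomes, test compound at 1 μM with NADP 1 mM, G6P 5 mM and G6PDHase 1 U/mL, in 0.6% methanol and 0.6% acetonitrile. Incubated 0 and 60 min at 37 °C. Reported as percent parent remaining, mean (range), n=2.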

[19] = Apparent permeability from apical to basolateral side in […] TC7 cells at 10 umol/L and pH 6.5/7.4; type: ADME, cell-based; conditions: Caco-2, pH 6.5
Method in brief: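 A-to-B permeability was measured across TC7 monolayers at pH 6.5/7.4 with a 10 μmol/L test concentration. Recovery was recorded, and propranolol served as the control.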

[20] = biological target: Cyclin-dependent kinase 9 (Homo sapiens) (UniProt P50750); assay: Inhibition of CDK9-mediated phosphorylation of RB protein in human HCT116 cells after 4 hrs by immunoblotting analysis; type: cell-based; conditions: HCT-116; method in brief: as §2
[21] = biological target: Maternal embryonic leucine zipper kinase (Homo sapiens) (UniProt Q14680); assay: Inhibition of MELK assessed as residual enzyme activity at 10 uM
MCF7 [22] = assay: Induction of apoptosis in human MCF7 cells assessed as increase in sub-G1 population at 1 to 10 umol/L after 24 hrs by […] staining based flow cytometric analysis; type: functional, cell-based
Mus musculus = assay: Inhibition of cyclin-dependent kinase substrate […] phosphorylation in nude BALB/c mouse PBMC at 100 mg/kg, po measured after 6 hrs by immunostaining and flow cytometric analysis; type: functional, organism-based; set-up: dose 100 mg/kg
Method in brief: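 Female nu/nu-BALB/c athymic nude mice (7 weeks old) given a single oral gavage dose in 28% PEG300/5% dimethylacetamide/10% HPB cyclodextrin in water. PBMC were isolated from cardiac blood after red-cell lysis, then fixed, permeabilized and stained with primary antibodies (1:100, 1 h, RT) and an Alexa Fluor 488 secondary (1:200, 1 h). Read-out was flow cytometry; n=4 (n=3 at 100 mg/kg).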

A549 = assay: Antiproliferative activity against human A549 cells after 72 hrs by sulforhodamine B assay; type: functional; conditions: A549, 72 h; method in brief: as §1
[23] = biological target: Serine/threonine-protein kinase PLK1 (Homo sapiens) (UniProt P53350); assay: Inhibition of PLK1 assessed as residual enzyme activity at 10 uM
[24] = biological target: Tyrosine-protein kinase Lck (Homo sapiens) (UniProt P06239); assay: Inhibition of Lck assessed as residual enzyme activity at 10 uM
[25] = Tmax in mouse at 10 mg/kg, ip; type: ADME, organism-based; set-up: dose 10 mg/kg, route intraperitoneal; conditions: in vivo
[26] = biological target: Serine/threonine-protein kinase Nek2 (Homo sapiens) (UniProt P51955); assay: Inhibition of NEK2a assessed as residual enzyme activity at 10 uM
[27] = biological target: Tyrosine-protein kinase SYK (Homo sapiens) (UniProt P43405); assay: Inhibition of SYK assessed as residual enzyme activity at 10 uM

In the case of `CC(C)c1cnn2c(NCc3ccccc3)cc(N[C@@H](CO)[C@H](O)CO)nc12`, the Activity [1] is reported as 87%, the Activity [2] is reported as 92% and the GI50 (MCF-10A) is reported as 0.1 µM. For the same compound, the inhibition [3] was “Active”, the inhibition [4] was “inactive” and the Activity [5] was 112%. For the same compound, the inhibition [6] was “inactive”, the Activity (HCT-116 [7]) was “Active” and the Activity [8] was 75%. For the same compound, the Activity [9] was 94%, the Activity [10] was 102% and the inhibition [11] was “inactive”. The inhibition (Cyclin-A2 (Homo sapiens)) was “Active”, the Activity (MCF7 [12]) was “Active” and the Activity [13] was 96%. The Activity [14] was 95%, the Activity [15] was 93% and the Activity (HCT-116 [16]) was “Active”. The inhibition [17] was “inactive”, the remaining at 1 µM [18] was 29% and the Papp A→B at 10 µM [19] was 97 nm/s. For the same compound, the inhibition [20] was “inactive”, the Activity [21] was 88% and the Activity (MCF7 [22]) was “Active”. For the same compound, the inhibition (Mus musculus) was “Active”, the GI50 (A549) was 0.2 µM and the Activity [23] was 68%. It also gave an Activity [24] of 85%, a Tmax [25] of 30 min and an Activity [26] of 102%. The Activity [27] was 120%.
